Laboratory results reported in ChEMBL document CHEMBL4513216, “Probing the Open Global Health Chemical Diversity Library for Multistage-Active Starting Points for Next-Generation Antimalarials” (ACS Infect Dis, 2020).

Assay: Toxicity liver stage against HepG2, at 10uM
Assay type: cell-based
Design: test concentration 10 uM, cell line HepG2-A16-CD81EGFP
Conditions: human, HepG2-A16-CD81EGFP cells; read-out: INHIBITION
Summary of the method: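 Uninfected HepG2-A16-CD81EGFP cells, 3 × 10^3 per well, 1536-well, plated on prespotted compound at 10 μM final, parasite-free screening media added to match infected plates; puromycin 10 μM positive, DMSO 0.5% negative; run in parallel with 48 h PbLuc assay at 37 °C, 5% CO2; viability by CellTiter-Glo luminescence, normalized to controls.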

SMILES | cytotoxicity at 10 µM
CC(C)[C@H](NC(=O)N1CCC(Cc2ccccc2)CC1)C(=O)O | -7.44%
CCNC(=O)N1CC[C@H]2CC(=O)N(CC(N)=O)CC[C@H]2C1 | 10%
O=C(NC[C@H]1OC[C@@H](NC2CCC(F)(F)CC2)[C@@H]1O)N1CCOCC1 | -0.0603%
CNC(=O)[C@@H]1[C@@H](c2ccccc2)CN2CCN(Cc3cc(C)no3)C[C@H]12 | 5.94%
CCNCCC(Cc1ccccc1)c1ccco1 (stereo not drawn) | 5.31%
Cc1cc(C)n2c(CCCNS(=O)(=O)c3cccs3)nnc2n1 | 1.57%
COCC(=O)NCc1nn(CCN2CCCC2)c(=O)c2ccccc12 | -18.9%
Cc1nnc(C2CCN(C(=O)c3cnc4ccccc4n3)CC2)s1 | 7.1%
O=C(NC[C@H]1OC[C@@H]2CCN(c3ncccn3)C[C@@H]21)c1ccnnc1 | 7.37%
Cc1noc(C2CCC3(CCN(C(=O)c4ccncn4)CC3)O2)n1 (stereo not drawn) | 5.76%
CCOCC1CN(C(=O)c2cccc(C)n2)Cc2cnn(C)c21 (stereo not drawn) | 2.98%
CCOCC1CN(Cc2cc(C)on2)Cc2cn(C)nc21 (stereo not drawn) | 13.6%
O=C(NCc1cccnc1)C1=NOC2(CCN(C3CCOCC3)C2)C1 (stereo not drawn) | -1.63%
O=C(c1ccccc1)N1CC[C@H]2C[C@H](c3nccs3)O[C@@H]2C1 | 8.39%
O=C(NCCn1ccc(-c2ccccn2)n1)c1ccncc1 | -20.7%
CS(=O)(=O)NC[C@]12COC[C@H]1CN(C(=O)c1ccccc1)C2 | 1.44%
O=C(Nc1ccccc1)c1n[nH]c(-n2cnnc2)n1 | 9.37%
Cc1nn(C)c(C)c1CNC(=O)c1cc(NC(=O)C2CC2)n(C)n1 | 5.31%
CCOCc1cccc(S(=O)(=O)Nc2ncc(C)s2)c1 | 6.38%
CCCNC(=O)C(C)n1nc(-c2ccc(C)o2)cc(N)c1=O (stereo not drawn) | -1.15%
CCC1c2cccn2CCN1S(=O)(=O)N1CCOCC1 (stereo not drawn) | 7.25%
CSc1nnc(CNC(=O)Nc2ccccc2F)n1C | 4.09%

SMILES | cytotoxicity at 10 µM
O=C(NCC1CCCO1)c1cc(-c2cccnc2)c2cnccc2n1 (stereo not drawn) | 15.2%
NC(=O)c1ccc(C2CN(Cc3ccc(F)cc3)CCO2)nc1 (stereo not drawn) | 18.6%
CC[C@H](Cn1ncc2ccccc2c1=O)NC(=O)c1ccccn1 | -4.27%
O=C(C1CC1)N1C[C@H]2CCCN(S(=O)(=O)c3ccc(Cl)s3)[C@H]2C1 | 8.26%
CCCN1C[C@H](NC(=O)c2cccs2)[C@@H](c2ccc(OC)cc2)C1 | -9.96%
O=C(c1cccnc1)N1CCOC(c2ccc(-c3cncnc3)cn2)C1 (stereo not drawn) | -16%
Cc1nc(NC2CCCC2)cc(C2CCN2C(=O)c2ccccc2)n1 (stereo not drawn) | -6.31%
Cc1ccc(S(=O)(=O)NC(CO)CC(C)C)cc1N(C)C (stereo not drawn) | -0.996%
CC(=O)c1cccc(OCC(=O)N(CC(C)C)C2CCN(C)CC2)c1 | -17.6%
CN(C)C(=O)CCC[S+]([O-])Cc1ccc(F)c(F)c1 (stereo not drawn) | 12.2%
CC(C)(NS(C)(=O)=O)C(=O)NCCc1csc2ccccc12 | 0.694%
CN(C(=O)c1ccccc1N(C)S(C)(=O)=O)c1ccc(C(C)(C)C)cc1 | 5.17%
CC(C)CC(=O)N1Cc2ccccc2CC1C(=O)Nc1nccs1 (stereo not drawn) | -135%
Cn1c(CN2CCCC(N3CCNC3=O)C2)cc(=O)n(C)c1=O (stereo not drawn) | -5.6%
CC(NCCc1nccn1Cc1ccccc1)c1cccs1 (stereo not drawn) | 3.68%
CCCC(C#N)NC(=O)CCCOc1cccc(F)c1 (stereo not drawn) | -44.1%
CNS(=O)(=O)c1ccc(F)c(C(=O)NCc2ccnc(OC)c2)c1 | -9.8%
C1CCC(CNC2CCCN(Cc3noc(C4CC4)n3)C2)CC1 (stereo not drawn) | -4.15%
CCOc1cc(CN(C)CCCO)ccc1OC(F)F | -14.1%
CCn1cnnc1C1CCN(C(=O)c2ccnc(N(C)C)c2)CC1 | 8.2%
O=C(CC1CN(Cc2ccccc2)CCO1)Nc1ccsc1 (stereo not drawn) | -16.4%
CC(C)NC(=O)CCNC(=O)c1cc(F)ccc1NS(C)(=O)=O | -4.24%

SMILES | cytotoxicity at 10 µM
CCN(C(=O)NCCc1ccccc1Cl)C(C)CS(C)(=O)=O (stereo not drawn) | 8.83%
COc1cc(F)c(S(=O)(=O)N2c3ncccc3NC(=O)C2C)cc1OC (stereo not drawn) | -1.92%
Cc1cccc(OCC(=O)N(Cc2ccncc2)C2CC2)c1 | -40.4%
NC(=O)NC(CC(=O)NCCc1cccc(F)c1)c1cccs1 (stereo not drawn) | 1.55%
COCc1cccc(NC(C)C(=O)N(C)Cc2ccccc2)c1 (stereo not drawn) | -0.42%
O=C(Cc1ccccc1)N1CCC2(CC1)CC(Nc1cnccn1)CO2 (stereo not drawn) | 5.1%
CS(=O)(=O)N1C[C@@H]2CCN(C(=O)c3cscn3)[C@@H]2C1 | 9.79%
O=C(NCC1Cn2nnc(-c3ccncc3)c2CO1)c1ccc[nH]1 (stereo not drawn) | 1.6%
O=C(c1ccnnc1)N1C[C@@H](OCC2CCOCC2)[C@H]2OCCC[C@H]21 | -4.66%
CC(C)[C@@H]1CN(C(=O)NCc2ccco2)C[C@H]1N(C)C | 12.7%
CCC[C@H]1CN(C2CCOCC2)C[C@@H]1NC(=O)CCCn1ccnc1 | 8.06%
COc1ccc(C(=O)N2C[C@@H](O)[C@H](NCc3ncccc3C)C2)cc1 | 0.225%
O=C(NCC1CCCCO1)c1cc(Cn2cnc3ccccc32)[nH]n1 (stereo not drawn) | -11.3%
CC(C)S(=O)(=O)N1CCCC(c2nnc(Cn3ccnc3)n2C)C1 (stereo not drawn) | -2.83%
COc1ccccc1OC1CN(C(=O)C(c2ccccc2F)N(C)C)C1 (stereo not drawn) | 3.91%
CCc1cc(C(=O)NCC2CCN(Cc3cccc(C#N)c3)C2)on1 (stereo not drawn) | 4.98%
CCC(Nc1ncccn1)c1cccnc1 (stereo not drawn) | 5.84%
O=C(CCc1nc(Cl)n[nH]1)N1C[C@H](CO)C[C@H](CN2CCCC2)C1 | 0.77%
COc1cccc([C@H]2CN(C(=O)c3noc4c3CCCC4)C[C@@H]2N)c1 | 2.57%
Cc1cc(C)n(C2CN(C(=O)Cn3c(=O)c(C)nc4ccccc43)C2)n1 | -7.59%
COCCC1(C(=O)O)CCCN(CCc2ccccc2)C1 (stereo not drawn) | 10.6%
CCn1cnc(NC(=O)N2CCC(c3ccc(F)cc3)C2)n1 (stereo not drawn) | 4.17%

SMILES | cytotoxicity at 10 µM
Cc1nc(CNc2nc(-c3ccco3)nc3c2CCNCC3)n[nH]1 | -9.08%
C[C@@H]1CN(C(=O)C2(Cn3cccn3)CC2)CC[C@@]1(O)C1CCOCC1 | 3.48%
CCC(C)N(Cc1cccnc1)Cc1ccccc1Cn1cccn1 (stereo not drawn) | -43%
Cc1ccc(C(C(=O)NCc2cc(C)[nH]n2)N(C)C)cc1 (stereo not drawn) | -0.671%
CCCNS(=O)(=O)c1ccc(C(=O)NC(CC)c2cnn(C)c2)cc1 (stereo not drawn) | 6.1%
CCc1cc(N[C@H]2CCC[C@H]2O)n2nccc2n1 | -4%
Cn1cc2ncn(CCNc3cccnc3)c(=O)c2n1 | 2.52%
O=C(c1ccc(N2CCOCC2)nc1)N1CCCC(n2cccn2)C1 (stereo not drawn) | -11.2%
CC(C)CS(=O)(=O)CC(=O)NC(C)c1nnc2n1CCC2 (stereo not drawn) | -19.1%
CC(C)(C)c1ncc(CNCC2CCCN2c2cccnn2)s1 (stereo not drawn) | -3.33%
OCC1CCCN1c1cc(NCc2cccs2)ncn1 (stereo not drawn) | -5.62%
Cn1ccc(CN2CCC(CN3CCOCC3)CC2)cc1=O | -11%
CC(Cn1cccn1)NC(=O)NCc1cccnc1 (stereo not drawn) | -0.088%
Cc1nc(CN2CCCC(N(C)CC(=O)Nc3cccnc3)C2)no1 (stereo not drawn) | -7.88%
CC(C)(O)CN1CCN(C(=O)c2cccc3[nH]ncc23)CC1 | 3.28%
CC(C(=O)Nc1ccc(N2CCCC2)nc1)n1ccnc1 (stereo not drawn) | -8.53%
Cc1ccc(CNC(C)c2ccc3[nH]c(=O)[nH]c3c2)s1 (stereo not drawn) | -10.7%
COc1cccc(-n2c(C)cc(C(=O)NS(C)(=O)=O)c2C)c1 | -6%
c1cnc(Nc2cncc(C3CCCN3)n2)cn1 (stereo not drawn) | -8.69%
Cc1cccc(CN2CCCCC2c2n[nH]cc2-c2cc(C)no2)c1 (stereo not drawn) | 6.5%
Cc1cc(C[C@@H]2COC[C@H]2NCc2ccc(C(F)(F)F)cc2)on1 | -18.7%
CN1CCN(C[C@H]2OC[C@@H]3CCN(C(=O)c4cnccn4)C[C@@H]32)CC1 | 12%

SMILES | cytotoxicity at 10 µM
Fc1cnc(N2CC[C@@H]3O[C@@H](COCc4cccnc4)CC[C@@H]32)nc1 | 10.1%
COc1c(CNCc2nnc3n2CCCCC3)c(C)nn1C | 9.03%
COCC1CN(C(=O)c2cccn2C)Cc2c1cnn2CC1CC1 (stereo not drawn) | 8.07%
COCC1c2c(cnn2C)CCN1Cc1ccc(C)cc1 (stereo not drawn) | 45%
CN(C)C(=O)c1nn(C)c2c1CN(Cc1ccc(F)cc1)C2 | -9.88%
Cc1nnc([C@H]2C[C@@H]3CCN(Cc4ccc(C)o4)C[C@H]3O2)[nH]1 | -2.1%
CCc1ccc(CN2CCc3c(nnn3C)C2COC)cc1 (stereo not drawn) | 7.28%
O=C(NCC1CC1)C1CN(c2ncccn2)Cc2ccnn2C1 (stereo not drawn) | 0.705%
CNC(=O)c1cc(C2CCCN2)n[nH]1 (stereo not drawn) | -11.9%
CCc1nccn1-c1cccc(C2CCCN2)n1 (stereo not drawn) | -5.77%
c1csc(CN2CCCC3(COCCN(Cc4c[nH]nn4)C3)C2)c1 (stereo not drawn) | 5.1%
c1ccc(CN2CC[C@]3(C[C@@H](Oc4ccccn4)CO3)C2)nc1 | -1.88%
Cn1cc(CN2C[C@H]3CCC[C@@H](CNc4ncccn4)[C@H]3C2)cn1 | -2.57%
O=C(Cc1ccsc1)N1C[C@@H]2OCCN(CC3CC3)[C@@H]2C1 | 10.1%
O=C1CC(c2ccccc2)C2(CCN(CC3CC3)CC2)N1 (stereo not drawn) | -6.47%
CCOCC1CN(S(=O)(=O)CC)Cc2cnn(CC3CC3)c21 (stereo not drawn) | 9.55%
O=c1c2sccc2nc2n1CCN(Cc1ccc(F)c(F)c1)CC2 | -26%
CC(C)CN1C[C@@H]2C[C@H](C(=O)NC3CCC3)[C@H](C1)O2 | 2.37%
CC(C)CN1C[C@@H]2C[C@H](C(=O)N3CCCC3)[C@H](C1)O2 | 3.17%
O=S(=O)(c1cccnc1)N1C[C@H]2CC[C@@H](C1)N(Cc1ccccn1)C2 | -0.807%
